Drawing on ChEMBL document CHEMBL1155236, “Identification of biphenyl-based hybrid molecules able to decrease the intracellular level of Bcl-2 protein in Bcl-2 overexpressing leukemia cells” (J Med Chem, 2009), this text covers IC50, Activity and AC50 for eight compounds.

Structures are written as SMILES.

Assay [1] has as its system HL-60. Briefly: Antiproliferative activity against human HL60 cells after 48 hrs by trypan blue method. Type of assay: functional, cell-based. Conditions: HL-60, 48 h. The method, boiled down: (§1)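 Growth inhibition read by counting cells with an automatic cell counter after 48 h of compound exposure. IC50 is the concentration inhibiting 50% of cell growth.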
The test system of assay [2] is K562. Briefly: Antiproliferative activity against human K562 cells after 48 hrs by trypan blue method. Type of assay: functional, cell-based. Particulars: K562, 48 h. The method, boiled down:
as §1

Assay [3] has as its system K562. Briefly: Cell cycle arrest in human K562 cells by accumulation at G1 phase at 30 uM after 24 hrs using propidium iodide staining by FACS. Type of assay: functional. The gist of the method:
(§2)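 K562 cells treated for 24, 48 or 72 h. Cells stained with propidium iodide and cell-cycle phase distribution analysed by flow cytometry against untreated cells. The sub-G0–G1 peak was taken as apoptotic.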

The test system of assay [4] is K562. Briefly: Cell cycle arrest in human K562 cells by accumulation at S phase at 30 uM after 24 hrs using propidium iodide staining by FACS. Type of assay: functional. The gist of the method:
as §2
A general note: In flow cytometry, cells or beads pass a laser one at a time.

Assay [5] has as its system K562. Briefly: Cell cycle arrest in human K562 cells by accumulation at G2/M phase at 30 uM after 24 hrs using propidium iodide staining by FACS. Type of assay: functional. The method, boiled down: as §2
The test system of assay [6] is K562. Description: Cell cycle arrest in human K562 cells by accumulation at sub-G1 (apoptotic) phase at 30 uM after 24 hrs using propidium iodide staining by FACS. Type of assay: functional. The gist of the method:
as §2

In assay [7] the test system is K562. Briefly: Cell cycle arrest in human K562 cells by accumulation at G1 phase at 30 uM after 48 hrs using propidium iodide staining by FACS. Type of assay: functional. The method, boiled down:
as §2

In assay [8] the test system is K562. Briefly: Cell cycle arrest in human K562 cells by accumulation at S phase at 30 uM after 48 hrs using propidium iodide staining by FACS. Type of assay: functional. The method, boiled down:
as §2

Assay [9] deals with K562. Description: Cell cycle arrest in human K562 cells by accumulation at G2/M phase at 30 uM after 48 hrs using propidium iodide staining by FACS. Type of assay: functional. The method, boiled down: as §2
Assay [10] relates to K562. Description: Cell cycle arrest in human K562 cells by accumulation at sub-G1 (apoptotic) phase at 30 uM after 48 hrs using propidium iodide staining by FACS. Type of assay: functional. The method, boiled down:
as §2

Assay [11] relates to K562. Briefly: Cell cycle arrest in human K562 cells by accumulation at G1 phase at 30 uM after 72 hrs using propidium iodide staining by FACS. Type of assay: functional. The method, boiled down: as §2
The subject of assay [12] is K562. Briefly: Cell cycle arrest in human K562 cells by accumulation at S phase at 30 uM after 72 hrs using propidium iodide staining by FACS. Type of assay: functional. The gist of the method: as §2
Assay [13] concerns K562. Briefly: Cell cycle arrest in human K562 cells by accumulation at G2/M phase at 30 uM after 72 hrs using propidium iodide staining by FACS. Type of assay: functional. The method, boiled down: as §2
Assay [14] deals with K562. Description: Cell cycle arrest in human K562 cells by accumulation at sub-G1 (apoptotic) phase at 30 uM after 72 hrs using propidium iodide staining by FACS. Type of assay: functional. The method, boiled down: as §2
The test system of assay [15] is K562. Description: Induction of apoptosis in human K562 cells assessed as decrease in Bcl-2 expression at 30 uM after 24 hrs by flow cytometry. Type of assay: functional. On the set-up: scale not given: the % may be the effect or the level left. The method, boiled down:
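K562 cells cultured 24 h with compound at 30 μM or without (control). Intracellular Bcl-2 read by flow cytometry after staining with FITC-conjugated anti-Bcl-2 monoclonal antibody. Treated histograms compared with control histograms.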

Assay [16] has as its system HL-60. Description: Induction of apoptosis in human HL60 cells assessed as morphological changes after 48 hrs by annexin V assay. Type of assay: functional, cell-based. Particulars: HL-60, 48 h. The method, boiled down: (§3)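 HL60 or K562 cells treated for 48 h. Apoptosis scored by morphological assay and annexin V test. AC50 is the concentration inducing apoptosis in 50% of cells.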

For assay [17], the system named is K562. Briefly: Induction of apoptosis in human K562 cells assessed as morphological changes after 48 hrs by annexin V assay. Type of assay: functional, cell-based. Conditions: K562, 48 h. The gist of the method:
as §3

Assay [18] can be described thus: Cytotoxicity against human lymphocytes after 48 hrs by trypan blue method. Type of assay: cell-based. Conditions: Lymphocyte. The method, boiled down:
as §1

As usually defined, the IC50 is the concentration needed to halve the response being measured. As usually defined, the AC50 is the midpoint of the concentration-response curve, whichever way the signal moves.

As to `CC1(C)OC(=O)C2(C(=O)O1)[C@@H](c1ccc(O)cc1)CC(=O)C[C@H]2c1ccc(O)cc1`, the IC50 in assay [1] is 87 µM; in assay [2], above 100 µM.

For the compound `O=C1C[C@H](c2ccc(-c3ccc(O)cc3)cc2)C2(C(=O)c3ccccc3C2=O)[C@H](c2ccccc2)C1`, the Activity stood at 44% in [3]; 39% in assay [4]; 17% in [5]; 4% in assay [6]; 35% in assay [7]; 61% in [8]. Moreover, the Activity is reported as 4% in assay [9]; 53% in assay [10]; 34% in assay [11]; 61% in [12]; 2% in assay [13]; 55% in assay [14]. For the same compound, the Activity in assay [15] came to 32.8%. Moreover, the IC50 in assay [1] was 6 µM; in assay [2], 8 µM; in [18] (read-out: IC50), 215 µM. For the same compound, the figures for the AC50 in [16] (read-out: AC50) and in assay [17] (read-out: AC50) were 11 µM and 25 µM, respectively.

For the compound `O=C1C[C@H](c2cnc[nH]2)C2(C(=O)c3ccccc3C2=O)[C@H](c2ccc(O)cc2)C1`, the IC50 was found to be 86 µM in assay [1] and 95 µM in [2].

As for `CC1(C)OC(=O)C2(C(=O)O1)[C@@H](c1ccc(-c3ccc(O)cc3)cc1)CC(=O)C[C@H]2c1ccccc1`, the Activity in [3] was found to be 46%; in assay [4], 43%; in assay [5], 11%; in assay [6] it was 7%; in assay [7], 39%; in [8], 52%. Also, the Activity in [9] was 9%; in [10], 46%; in assay [11], 37%; in [12], 54%; in assay [13], 9%; in assay [14] it was 47%. The Activity in assay [15] is 31.2%. In addition, the IC50 in [1] came out at 8 µM; in assay [2] it was 9 µM; in assay [18] it was 172 µM. Besides, the half-maximal activity concentration (AC50) in [16] is 16 µM; in [17] it was 33 µM.

For `O=C1C[C@H](c2ncc[nH]2)C2(C(=O)c3ccccc3C2=O)[C@H](c2ncc[nH]2)C1`, the concentration for half-maximal inhibition (IC50) in [1] and in assay [2] was above 100 µM throughout.

For `O=C1C[C@H](c2ccc(O)cc2)C2(C(=O)c3ccccc3C2=O)[C@H](c2ccccc2)C1`, the half-maximal inhibitory concentration (IC50) in assay [1] came to 23 µM; in [2], 25 µM.

`COc1ccc(-c2ccc([C@H]3CC(=O)C[C@@H](c4ccccc4)C34C(=O)c3ccccc3C4=O)cc2)cc1`: the half-maximal inhibitory concentration (IC50) in assay [1] and in [2] was above 100 µM in each case.

Take `OCc1ccc(-c2cc(O)cc(O)c2)cc1`: the IC50 in [1] and in assay [2] was above 80 µM throughout. Also, the half-maximal activity concentration (AC50) in assay [16] (read-out: AC50) and in assay [17] (read-out: AC50) was above 80 µM throughout.
